Experimental data as given in PMC8092417 (Anti-cancer drugs, 2020).

What was measured:
[1] = test system: TU-BcX-4IC cells; test: Transwell migration assay; format: cell-based, human; conditions: pretreated 1 μM 72 hours, 24 hours migration
Summary of the method: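 Cells were pretreated 72 h with test compound (1 μM) or DMSO, and viable cells were then seeded into transwell chambers for 24 h. Non-migrated cells were removed. Migrated cells were fixed, crystal violet-stained, imaged by brightfield and counted. Counts were normalized to DMSO per cell line; triplicate experiments.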

[2] = test system: TU-BcX-4IC explants; test: Western blot of treated PDX tumor explants; format: cell-based, human; conditions: 24 hours
[3] = test system: TU-BcX-49S tumors; test: qRT-PCR of ex vivo treated PDX tumor pieces; format: cell-based, human; conditions: TU-BcX-49S tumor pieces, 1 μM, 72 hours
[4] = test system: TU-BcX-2O0 tumors; test: qRT-PCR of ex vivo treated PDX tumor pieces; format: cell-based, human; conditions: TU-BcX-2O0 tumor pieces, 1 μM, 72 hours
[5] = test system: HLA+CD44+CD24- cancer stem cells of TU-BcX-4IC-implanted mice; test: Flow cytometry for circulating cancer stem cells in peripheral blood; format: in vivo, SCID/Beige mice; conditions: 25 mg/kg bid, vs DMSO vehicle
Summary of the method: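 Female SCID/Beige mice (n=5/group) carried TU-BcX-4IC tumor implants (3 × 3 mm) in the mammary fat pads and received i.p. test compound or DMSO vehicle twice daily for 15 days. Intracardiac blood was stored in EDTA […], RBC-lysed ([…] NH4Cl, pH 7.2–7.4), Fc-blocked, and stained with anti-human CD24, EpCAM and CD44. At least 5000 events were analyzed; n=4 mice/group; mean ± SEM.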

[6] = test system: TU-BcX-4IC M2 spheres; test: Mammosphere formation and area quantification; format: cell-based, human; conditions: 7 days treatment
Summary of the method: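 Cells were plated at 1,000/well in low-attachment plates in serum-free F12/DMEM with B-27 and left 24 h to form spheres. Spheres were then exposed to test compound or DMSO for one week, re-dosed every three days. Spheres were imaged at 40X or 100X, and length and width were measured to calculate area, which was compared with DMSO controls.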

[7] = test system: TU-BcX-4IC M2 spheres; test: In vivo inoculation of pre-treated spheres, tumorigenesis and metastasis; design: species or system SCID/Beige mice; conditions: 100,000 cells per injection
Summary of the method: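 TU-BcX-4IC M2 spheres were pre-exposed to test compound (1 μM) or DMSO for 72 h under low attachment. Spheres were dissociated to single cells with TrypLE, and only trypan blue-excluding viable cells were used. 100,000 cells/injection went bilaterally into the mammary fat pad of SCID/Beige mice (5/group). Tumours were measured biweekly by caliper, then resected. Mice were killed 20 days later, and lungs and livers were formalin-fixed, paraffin-embedded and H&E-stained for metastases.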

[8] = biological target: T1, NEK2 (Homo sapiens, UniProt P51955); test: Kinase inhibition assay; format: biochemical; conditions: 1 μM
T1 sequence (P51955 1-445): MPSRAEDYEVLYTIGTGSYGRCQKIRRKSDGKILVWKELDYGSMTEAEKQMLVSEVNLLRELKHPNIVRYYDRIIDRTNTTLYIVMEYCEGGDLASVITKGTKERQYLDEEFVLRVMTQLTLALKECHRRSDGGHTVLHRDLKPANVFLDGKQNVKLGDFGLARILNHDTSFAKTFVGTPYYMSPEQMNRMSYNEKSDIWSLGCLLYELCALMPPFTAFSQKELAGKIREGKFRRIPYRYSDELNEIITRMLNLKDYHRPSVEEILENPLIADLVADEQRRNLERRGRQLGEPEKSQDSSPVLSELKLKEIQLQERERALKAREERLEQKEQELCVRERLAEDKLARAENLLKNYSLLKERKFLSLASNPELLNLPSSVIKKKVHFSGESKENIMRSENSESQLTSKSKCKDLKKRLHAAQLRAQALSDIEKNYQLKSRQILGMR

[9] = biological target: PDGFRB (Homo sapiens, UniProt P09619); test: Kinase inhibition assay; format: biochemical; conditions: 1 μM
[10] = biological target: BRSK2 (Homo sapiens, UniProt Q8IWQ3); test: Kinase inhibition assay; format: biochemical; conditions: 1 μM
[11] = TU-BcX-4IC M2 spheres pre-treated 1 μM 72 hours

PDGFRB, sequence (P09619 33-1106): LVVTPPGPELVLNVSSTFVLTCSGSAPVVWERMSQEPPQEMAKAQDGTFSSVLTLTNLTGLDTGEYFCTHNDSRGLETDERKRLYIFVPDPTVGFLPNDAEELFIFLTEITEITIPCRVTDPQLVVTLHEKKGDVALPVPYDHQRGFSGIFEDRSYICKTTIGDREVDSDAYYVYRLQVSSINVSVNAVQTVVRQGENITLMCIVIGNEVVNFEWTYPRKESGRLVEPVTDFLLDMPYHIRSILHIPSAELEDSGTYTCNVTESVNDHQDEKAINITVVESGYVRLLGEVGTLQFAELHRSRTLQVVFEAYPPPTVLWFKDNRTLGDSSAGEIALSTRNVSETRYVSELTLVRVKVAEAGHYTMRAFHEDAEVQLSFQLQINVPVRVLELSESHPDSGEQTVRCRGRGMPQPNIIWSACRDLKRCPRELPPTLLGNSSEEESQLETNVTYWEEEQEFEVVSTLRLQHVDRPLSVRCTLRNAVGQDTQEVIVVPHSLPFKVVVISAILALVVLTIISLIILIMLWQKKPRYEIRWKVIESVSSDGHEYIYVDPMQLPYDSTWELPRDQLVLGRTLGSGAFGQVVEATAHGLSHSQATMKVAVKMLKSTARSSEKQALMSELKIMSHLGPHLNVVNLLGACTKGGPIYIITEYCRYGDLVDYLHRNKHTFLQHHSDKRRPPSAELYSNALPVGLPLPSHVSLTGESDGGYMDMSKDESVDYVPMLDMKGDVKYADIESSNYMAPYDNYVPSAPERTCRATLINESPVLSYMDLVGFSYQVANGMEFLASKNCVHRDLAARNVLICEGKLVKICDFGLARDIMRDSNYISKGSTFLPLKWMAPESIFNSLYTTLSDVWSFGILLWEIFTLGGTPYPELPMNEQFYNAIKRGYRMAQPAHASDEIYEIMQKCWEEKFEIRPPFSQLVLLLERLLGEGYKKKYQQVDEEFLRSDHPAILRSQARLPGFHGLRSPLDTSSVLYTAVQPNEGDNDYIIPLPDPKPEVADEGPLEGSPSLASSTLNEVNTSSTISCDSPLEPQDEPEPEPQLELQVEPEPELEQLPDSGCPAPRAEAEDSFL
BRSK2, sequence (Q8IWQ3 whole entry): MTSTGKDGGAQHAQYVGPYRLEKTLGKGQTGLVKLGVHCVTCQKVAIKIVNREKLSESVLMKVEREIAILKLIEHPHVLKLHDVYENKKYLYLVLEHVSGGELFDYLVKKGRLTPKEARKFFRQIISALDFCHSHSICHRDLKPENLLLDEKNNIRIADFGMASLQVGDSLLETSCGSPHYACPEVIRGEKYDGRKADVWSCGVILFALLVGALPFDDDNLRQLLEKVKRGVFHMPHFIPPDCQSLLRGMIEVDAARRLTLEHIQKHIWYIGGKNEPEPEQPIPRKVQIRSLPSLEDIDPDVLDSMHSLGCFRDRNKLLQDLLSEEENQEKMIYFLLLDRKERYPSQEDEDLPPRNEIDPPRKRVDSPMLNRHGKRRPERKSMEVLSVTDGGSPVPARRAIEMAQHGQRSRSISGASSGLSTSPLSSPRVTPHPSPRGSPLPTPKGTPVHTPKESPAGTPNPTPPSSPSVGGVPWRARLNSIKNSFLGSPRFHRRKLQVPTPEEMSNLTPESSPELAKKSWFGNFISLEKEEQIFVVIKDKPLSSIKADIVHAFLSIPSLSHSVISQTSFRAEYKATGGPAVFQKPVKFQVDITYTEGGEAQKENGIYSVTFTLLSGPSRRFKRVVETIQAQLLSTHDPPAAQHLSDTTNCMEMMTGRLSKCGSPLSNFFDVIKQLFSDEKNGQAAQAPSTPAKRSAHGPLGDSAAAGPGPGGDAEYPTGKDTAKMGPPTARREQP

C[C@@H](Oc1cc(-n2cnc3ccc(NC(=O)NC(C)(C)C)cc32)sc1C(N)=O)c1ccccc1Cl [GSK346294A]
Transwell cell migration [1]: most suppressive effects on cell migration
CDH1 protein expression [2]: increased CDH1 protein
MMP9 protein expression [2]: suppressed the mesenchymal-associated proteins MMP9 and ZEB1
ZEB1 protein expression [2]: suppressed the mesenchymal-associated proteins MMP9 and ZEB1
CDH1 mRNA expression [3]: increased epithelial markers CDH1 mRNA expression
MMP9 mRNA levels [4]: did not reduce MMP9 levels
Reversal of mesenchymal phenotype on a transcript level [4]: did not reverse the mesenchymal phenotype
CSC populations in peripheral blood [5]: suppressed the CSC populations in the peripheral blood of mice implanted with TU-BcX-4IC tumors, although not significantly
Mammosphere formation (sphere area) [6]: significantly suppressed mammosphere formation
Area of liver metastases [7, 11]: did not suppress
Area of lung metastasis [7, 11]: suppressed area of lung metastasis
Total number of lung lesions [7, 11]: significantly suppresses total number of lesions
Tumor formation of pre-treated spheres [7, 11]: significantly suppressed tumor formation
Number of liver metastases ([7]; TU-BcX-4IC MS2 spheres pre-treated 1 μM 72 hours): did not suppress
Binding activity to NEK2 [8]: 5%
Activity against PDGFRB [9]: moderate activity
Activity against BRSK2 [10]: moderate activity
